SMARCA2 activ: increases SMARCA2 function in MMTV reporter cells | MG213 cells, MMTV-luciferase reporter, dexamethasone, overnight | activation, % at 9.1 µM | 370,000 tested, 1% active | AID 652017; in the data active = activation above about 7.8%
AHR activator: activators of human aryl hydrocarbon receptor | P35869 | AHR-responsive luciferase reporter cells, luminescence | activation, % at 5 µM | 320,000 tested, 2.5% active; in the data active = activation above about 47%
Target sequence (P35869 whole entry, looked up): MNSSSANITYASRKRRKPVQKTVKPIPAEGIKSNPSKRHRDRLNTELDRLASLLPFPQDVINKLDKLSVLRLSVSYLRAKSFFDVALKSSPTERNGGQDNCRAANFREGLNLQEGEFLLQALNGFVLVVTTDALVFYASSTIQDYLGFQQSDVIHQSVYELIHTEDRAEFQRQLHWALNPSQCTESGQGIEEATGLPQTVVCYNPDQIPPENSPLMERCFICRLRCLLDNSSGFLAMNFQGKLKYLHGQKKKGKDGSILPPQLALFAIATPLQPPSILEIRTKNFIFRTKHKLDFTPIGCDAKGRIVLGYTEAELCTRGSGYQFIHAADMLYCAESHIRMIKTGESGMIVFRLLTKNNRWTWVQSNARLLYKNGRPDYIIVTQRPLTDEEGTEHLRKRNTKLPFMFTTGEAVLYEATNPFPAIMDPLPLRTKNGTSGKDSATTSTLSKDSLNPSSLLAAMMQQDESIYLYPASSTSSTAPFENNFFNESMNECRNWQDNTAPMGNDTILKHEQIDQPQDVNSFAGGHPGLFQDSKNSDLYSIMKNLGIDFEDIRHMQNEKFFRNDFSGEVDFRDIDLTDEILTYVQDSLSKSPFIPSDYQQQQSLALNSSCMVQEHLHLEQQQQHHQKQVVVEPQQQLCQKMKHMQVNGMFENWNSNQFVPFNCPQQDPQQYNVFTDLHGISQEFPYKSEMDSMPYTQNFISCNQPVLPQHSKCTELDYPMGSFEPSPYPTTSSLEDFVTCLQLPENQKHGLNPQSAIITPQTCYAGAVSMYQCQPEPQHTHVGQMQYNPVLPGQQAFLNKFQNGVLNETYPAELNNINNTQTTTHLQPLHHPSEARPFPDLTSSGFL
Efflux pump inh: inhibitors of Candida antifungal efflux pumps expressed in yeast. S. cerevisiae Candida pump triplex, Nile Red efflux. inhibition, % at 10 µM. 330,000 tested, 0.44% active. AID 485275;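 active = plate passing quality check with inhibition over a set limit, or well fluorescence over plate mean plus 4 SD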;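 also: Nile Red retained in pooled yeast measured as flow cytometry median fluorescence; higher means more Nile Red kept so more efflux inhibition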
TAG inh: triacylglycerol accumulation inhibition; inhibition, % at 12.5 µM; H9c2 cells, Nile Red lipid (TAG) fluorescence; cells loaded with 200 µM oleic acid; 230,000 tested, 0.66% active; AID 651582;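 active = pattern-corrected inhibition of lipid staining of at least 50% with the nuclear-stain viability signal not falling by more than 50%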
Tb MetRS inh: Trypanosoma brucei MetRS inhibition. purified T. brucei MetRS, ATP depletion, Kinase-Glo luminescence. 360,000 tested, 0.4% active. inhibition, % at 11.9 µM. AID 624268;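 active = inhibition above a per-plate cutoff of the control wells' mean inhibition plus 3 SD, cut at about 5.5% in these data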
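Assay system: T. brucei methionyl-tRNA synthetase, purified | Medium: HEPES buffer with MgCl2, KCl, DTT, spermine, BSA, pyrophosphatase | Compound: 11.9 µM single point | Incubation: 15 min enzyme-compound preincubation, 2 h reaction, 10 min detection, 25 °C | Measured by: Kinase-Glo luciferase luminescence reporting remaining unconsumed ATP | Measure: % inhibition normalized to control-well medians | Replication: Singlicate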
H9c2 TAG conf: confirmation of triacylglycerol accumulation inhibitors. 990 tested, 71% active. shares compounds with TAG inh. inhibition, % at 12.5 µM. AID 651629. H9c2 lipid accumulation, Nile Red fluorescence; cells loaded with 200 µM oleic acid;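 active = mean inhibition across replicates of 40% or more; inactive = mean inhibition below 40%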
Each line names hits and unclear results; the compound was inactive in the other large screens (follow-up assays come after a bar, where shown). Rows were chosen to be rich in hits. Some 4.1% of all compounds tested hit in one or more screens of this group.

CCCCNC(=O)C[C@@H]1C(=O)N(Cc2ccc(OC)cc2)C2=CCN(C(=O)OC(C)(C)C)C[C@]21C(=O)OCC	none (no result: AHR activator, Efflux pump inh, TAG inh, Tb MetRS inh)
O=C(Nc1nccs1)c1ccc(-c2ccc(Cl)cc2Cl)o1	none (no result: TAG inh)
N/C(=N\OC(=O)c1ccc(Cl)c([N+](=O)[O-])c1)c1ccccn1	none
O=C(C[C@H]1C[C@H](C(=O)N2CCOCC2)[C@@]2(CCC3CCCC3)c3[nH]c4cc(-c5ccco5)ccc4c3CCN2C1=O)NCC12CC3CC(CC(C3)C1)C2	TAG inh 62 (no result: AHR activator) | H9c2 TAG conf 77
O=C(CCC1CCCC1)Nc1ccc(OCC(=O)N2CCOCC2)cc1	TAG inh 51 | H9c2 TAG conf inactive
CSc1ccc(C2=C/C(=C3/SC(=S)NC3=O)c3ccccc3O2)cc1	TAG inh 59 (no result: AHR activator, Efflux pump inh) | H9c2 TAG conf 58
Cc1ccc(C(=O)Nc2cccc(C(F)(F)F)c2)cc1NC(=O)c1ccno1	none
Cc1ccccc1-c1nnc(SCC(=O)NC2CCCC2)o1	none (no result: TAG inh)
Cc1ccc2nc(CN(C)C(=O)[C@H](CCc3ccccc3)NC(=O)[C@H]3O[C@@H](n4cnc5c(N)ncnc54)[C@H](O)[C@@H]3O)[nH]c2c1	none (no result: AHR activator, Efflux pump inh, TAG inh, Tb MetRS inh)
O=C(Nc1nc2c(F)cc(F)cc2s1)c1ccc([N+](=O)[O-])o1	none
CCn1c(/C=C/c2ccc(O)cc2)nc2ccccc2c1=O	none
Brc1ccc(C2=Nn3c(nnc3-c3n[nH]c4c3CCC4)SC2)cc1	AHR activator 78.2, TAG inh 81.2 | H9c2 TAG conf 84.6
O=[N+]([O-])c1ccccc1/C=C/C=N/Nc1ccc(S(=O)(=O)Nc2ccc(Cl)cc2)cc1[N+](=O)[O-]	TAG inh 58 | H9c2 TAG conf 52
Cn1c2ccccc2c2c(C(=O)N3CCN(C(=O)c4ccco4)CC3)cn(C3CCCCC3)c(=O)c21	TAG inh 50.0 | H9c2 TAG conf inactive
CC1CCc2c(C(=O)NCc3ccco3)csc2C1 (stereo not drawn)	none
O=C(/C=C/c1ccc(OCCCF)cc1)NCc1ccc(Cl)c(Cl)c1	TAG inh 62 | H9c2 TAG conf 52
O=C(Nc1ccc2ccccc2c1)c1ccccc1Cl	none (no result: AHR activator, Efflux pump inh)
CCN(CC)CCn1c(SCC(=O)Nc2cccc(OC)c2)nc2c(sc3ccccc32)c1=O	TAG inh 51.6 | H9c2 TAG conf 53.6
CCC(=O)Nc1ccc(-c2nnc(-c3ccccc3)o2)cc1	TAG inh 52 | H9c2 TAG conf 43
c1cc(C2CCCCC2)ccc1Oc1nc(N2CCOCC2)nc(N2CCOCC2)n1	TAG inh 80 | H9c2 TAG conf 52
CCCCN(C)C(=O)CN1C(=O)C2CCCCN2C(=O)c2ccccc21 (stereo not drawn)	none (no result: AHR activator, Efflux pump inh, TAG inh, Tb MetRS inh)
CCOC(=O)c1ccc(Cl)c(NC(=O)c2cccnc2)c1	none (no result: SMARCA2 activ, TAG inh, Tb MetRS inh)
Nn1c(SCC(=O)NCCC2=CCCCC2)nnc1C1CCCCC1	none
CN(C)CCCN1c2ccccc2Sc2ccccc21	TAG inh 60.5 | H9c2 TAG conf 47.0
O=C(CCn1nnc(-c2cccs2)n1)N1CCCC1	none (no result: AHR activator, Efflux pump inh, TAG inh, Tb MetRS inh)
CCOc1ccccc1C1N=C(c2ccc(OC)cc2)CC(c2ccccc2O)N1 (stereo not drawn)	none
COc1cccc(/C=N/NC(=O)CNC(=O)COc2ccccc2)c1O	TAG inh 51 | H9c2 TAG conf inactive
COc1ccc(-n2ccnc2SCC(=O)NC2CCCC2)c(OC)c1	TAG inh 71.1 | H9c2 TAG conf inactive
COc1ccc(C(=O)Nc2ccc3ccccc3c2)cc1OC	none (no result: TAG inh)
CCOc1cc(/C=N\NC(=O)c2ccc(NC(=O)C(C)(C)C)cc2)ccc1OC(=O)c1cccc(C)c1	TAG inh 64 | H9c2 TAG conf inactive
COC(=O)C1=C(C)N(Cc2cccc(C(F)(F)F)c2)C(=NCc2ccccc2C(F)(F)F)NC1c1cccc(C(F)(F)F)c1 (stereo not drawn)	none (no result: AHR activator, Efflux pump inh, TAG inh, Tb MetRS inh)
COc1cccc(Nc2ncnc3c2cnn3-c2cccc(C)c2)c1	none
O=C(Nc1cccc(C(F)(F)F)c1)c1cccnc1N1CCOCC1	none (no result: TAG inh)
FC(F)(F)c1cccc(N2CCN(C3=Nc4ccccc4Sc4ccccc43)CC2)c1	none (no result: AHR activator, Efflux pump inh, TAG inh, Tb MetRS inh)
CCOc1cc2[nH]c(=S)n(CCc3ccc(OC)c(OC)c3)c(=O)c2cc1OCC	none (no result: TAG inh)
COc1cc(C(CCN2CCCCC2)c2c(OC)cc(OC)c3c(-c4ccccc4)cc(=O)oc23)cc(OC)c1OC (stereo not drawn)	TAG inh 57.6 (no result: Efflux pump inh) | H9c2 TAG conf 51.5
COc1ccc(N2CCN(CC(=O)c3c(C)n(C)c4ccc(OC)cc34)CC2)cc1	TAG inh 55 | H9c2 TAG conf inactive
Cc1[nH]c2ccccc2c1C(c1ccccn1)N1CCC(C)CC1 (stereo not drawn)	TAG inh 51 | H9c2 TAG conf 55
COc1ccc(OC)c(S(=O)(=O)N(CC(=O)NC2CCC(C)CC2)c2cc(C)cc(C)c2)c1 (stereo not drawn)	none (no result: AHR activator, Efflux pump inh, TAG inh, Tb MetRS inh)
COc1ccc(C(=O)NNC(=O)c2ccccn2)cc1	none
Cc1cc(C)c2nc(NC(=O)c3ccc([N+](=O)[O-])o3)sc2c1	TAG inh 64 | H9c2 TAG conf 70
COc1ccc(-c2cc(-c3ccc(Cl)cc3)n[nH]2)c(O)c1	none (no result: TAG inh)
Cc1ccccc1/C=N/Nc1ccnc2cc(Cl)ccc12	none (no result: TAG inh)
O=C(OCc1cn(Cc2cccc(F)c2F)nn1)N1CCOCC1	none (no result: AHR activator, Efflux pump inh, TAG inh, Tb MetRS inh)
COC(=O)[C@@]12CCCCC3=C1N(CCC3)C(=O)[C@H]2CC(=O)N1CCOCC1	none (no result: AHR activator, Efflux pump inh, TAG inh, Tb MetRS inh)
COc1cc(C(=O)NN=C2c3ccccc3-c3ccccc32)cc(OC)c1OC	none (no result: AHR activator, Efflux pump inh, TAG inh, Tb MetRS inh)
COc1ccc(NC(=O)c2cc(C(C)C)on2)c(OC)c1	none
COc1ccc(OC)c(N(CCN2C(=O)c3ccccc3C2=O)C(=O)CCl)c1	TAG inh 52 (no result: AHR activator, Efflux pump inh) | H9c2 TAG conf 53
